Compound activity from PubChem.
An excerpt weighted towards active compounds, which were near 1.6% of everything screened.
TLR4-MyD88 BLA – inhibitors of TLR4-MyD88 association in cells, primary screen, cell-based, HeLa CL3-4, BLA complementation, FRET ratio | Toll-like receptor 4 (Homo sapiens) + Myeloid differentiation primary response protein … | HeLa CL3-4 TLR4/MyD88 BLA complementation | inhibition, % at 8.4 µM | 200,000 tested, 0.18% active | AID 861, 2007; in the data active = inhibition above about 25%;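 also: 0% = vehicle and 100% = reference inhibitor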
TLR9-MyD88 block – inhibitors of TLR9-MyD88 association in cells, primary screen, cell-based, CHO, BLA complementation, fluorescence; CCF4 FRET ratio; inhibition, % at 4.98 µM; 340,000 tested, 0.21% active;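 active = inhibition above the mean over all tested compounds plus 3 SD, cut at about 21% in these data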;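 also: 0% = DMSO only wells and 100% = clavulanate BLA inhibitor control wells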
Target sequence (Q99836 whole entry, looked up): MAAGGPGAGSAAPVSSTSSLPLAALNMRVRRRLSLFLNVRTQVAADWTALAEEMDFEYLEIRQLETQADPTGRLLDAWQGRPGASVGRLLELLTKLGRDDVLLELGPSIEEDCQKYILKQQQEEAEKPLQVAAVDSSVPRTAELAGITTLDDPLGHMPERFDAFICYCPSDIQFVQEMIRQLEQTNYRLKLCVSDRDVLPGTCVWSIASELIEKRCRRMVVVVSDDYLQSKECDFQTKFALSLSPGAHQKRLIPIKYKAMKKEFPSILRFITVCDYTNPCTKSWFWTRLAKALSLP
Target sequence (Q9NR96 whole entry, looked up): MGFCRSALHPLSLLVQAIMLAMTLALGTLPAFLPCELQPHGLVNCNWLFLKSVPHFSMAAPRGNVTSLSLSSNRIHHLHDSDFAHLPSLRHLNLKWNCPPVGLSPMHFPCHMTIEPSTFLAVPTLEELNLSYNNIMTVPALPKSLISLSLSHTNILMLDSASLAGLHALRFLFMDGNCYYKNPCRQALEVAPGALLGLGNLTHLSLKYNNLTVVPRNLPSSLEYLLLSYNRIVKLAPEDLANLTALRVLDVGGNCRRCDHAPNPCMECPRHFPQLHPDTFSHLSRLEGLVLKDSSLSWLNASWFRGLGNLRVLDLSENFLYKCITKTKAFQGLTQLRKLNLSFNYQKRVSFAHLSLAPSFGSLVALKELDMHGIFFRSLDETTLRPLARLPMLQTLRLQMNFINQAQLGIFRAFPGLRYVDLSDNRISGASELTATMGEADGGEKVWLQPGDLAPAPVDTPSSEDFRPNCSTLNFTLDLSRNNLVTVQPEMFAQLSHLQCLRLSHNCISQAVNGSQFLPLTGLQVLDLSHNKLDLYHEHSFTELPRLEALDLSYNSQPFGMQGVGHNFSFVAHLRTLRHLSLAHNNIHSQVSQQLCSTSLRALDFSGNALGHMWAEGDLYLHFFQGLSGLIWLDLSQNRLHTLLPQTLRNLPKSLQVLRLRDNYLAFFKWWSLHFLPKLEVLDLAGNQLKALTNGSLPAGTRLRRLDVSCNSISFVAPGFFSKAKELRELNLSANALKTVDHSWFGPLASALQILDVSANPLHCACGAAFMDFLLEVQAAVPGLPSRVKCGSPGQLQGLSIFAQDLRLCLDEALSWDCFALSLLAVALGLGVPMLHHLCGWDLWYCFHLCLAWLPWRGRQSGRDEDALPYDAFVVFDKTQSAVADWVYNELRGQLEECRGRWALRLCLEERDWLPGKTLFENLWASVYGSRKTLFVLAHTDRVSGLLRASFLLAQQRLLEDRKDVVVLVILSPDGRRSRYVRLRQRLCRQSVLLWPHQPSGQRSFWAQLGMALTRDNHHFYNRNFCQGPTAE
SR-BI uptake up – activators of SR-BI mediated DiI-HDL uptake, primary screen, ldlA[mSR-BI] CHO cells, DiI fluorescence; 3 h; 100 = double the neutral-control signal; activation, % at 12.5 µM; AID 504775, 2011; 320,000 tested, 0.096% active;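 active = mean replicate activation of at least 60% and every replicate at or above 60%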;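 also: 0% = median plate neutral-control signal and 100% = twice that signal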
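System: LDL receptor-deficient CHO ldlA cells overexpressing murine SR-BI | Timing: 3 h uptake period with compound, 37 °C | Medium: HEPES-buffered (25 mM, pH 7.4) F12 plus 0.5% BSA | Dosing: Single-point compound dose | Signal: Bottom-read fluorescence, 550/595 nm | Read-out: Retained DiI signal reflecting DiI-HDL uptake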
Hep lipid drop – inhibitors of hepatocyte lipid droplet formation, primary screen, imaging, high-throughput imaging, BODIPY stain; AML12 mouse hepatocytes, oleate lipid droplets; inhibition, % at 6.5 µM; 240,000 tested, 0.4% active;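 active = lipid droplet intensity inhibited by at least 50%, with more than 500 cells counted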
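Material: mouse AML12 hepatocyte cell line, fixed after treatment; Timing: compound with oleate, overnight; Technique: high-content imaging of BODIPY-stained droplets and DAPI nuclei; Probe or stimulus: oleate, 100 µM final; Dosing: compound at 6.5 µM only.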
SR-BI HDL uptake – inhibitors of SR-BI mediated HDL lipid uptake, primary screen, ldlA[mSR-BI] cells, fluorescence, single point; 320,000 tested, 0.96% active; AID 488896, 2010; inhibition, % at 12.5 µM; Scavenger receptor class B member 1 (Mus musculus), Q61009; ldlA[mSR-BI] CHO cells, DiI-HDL uptake fluorescence, 3 h;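 active = mean replicate inhibition of at least 70% and a set share of replicates each scoring 70 or more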;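 also: 0% = median of neutral control wells and 100% = median of positive control wells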
NOD2 RIPK2 PPI – NOD2-RIPK2 binding disruptors in cells, primary screen, fluorescence, CHO cells, BLA complementation; CCF4 ratio; inhibition, % at 4.98 µM; AID 624267, 2012; 360,000 tested, 0.38% active; in the data active = inhibition above about 21%;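 also: 0% = vehicle only and 100% = reference blocker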
TLR9-MyD88 conf – TLR9-MyD88 association inhibitors, retest, confirmation, cell-based, CHO, BLA complementation, fluorescence, triplicate; shares compounds with TLR9-MyD88 block; CCF4 FRET ratio; inhibition, % at 4.98 µM; 680 tested, 51% active; AID 540250, 2011;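 active = mean inhibition across three repeats above about 21% taken from the earlier screen, limit read from the data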;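 also: blue over green emission ratio reports constitutive TLR9 MyD88 association via BLA complementation; 0% = DMSO vehicle wells and 100% = clavulanate BLA inhibitor wells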
BLA nonselective – beta-lactamase reporter inhibitors in CHO cells, artefact control for TLR9-MyD88 binding inhibitor project, cell-based, fluorescence | inhibition, % at 4.98 µM | shares compounds with TLR9-MyD88 block | AID 540251, 2011 | CHO-BLA cells, CCF4 FRET ratio, BLA reporter | 680 tested, 7% active;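 active = mean inhibition above a 50% cutoff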;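 also: counterscreen of TLR9-MyD88 hits on CMV-driven BLA in CHO-K1 cells; 0% = DMSO alone and 100% = clavulanate blocking BLA; higher means less blue over green ratio so more BLA blockade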
TLR9 CHO tox – CHO cell viability loss – luminescence, single concentration, cytotoxicity control for TLR9-MyD88 binding inhibitor project; shares compounds with TLR9-MyD88 block; TLR9-MyD88 CHO cells cytotoxicity; inhibition, % at 4.98 µM; 680 tested, 39% active; AID 588336, 2011; in the data active = inhibition above about 11%
* = called active by the depositor; . = no result shown.

SMILES	TLR4-MyD88 BLA	TLR9-MyD88 block	SR-BI uptake up	Hep lipid drop	SR-BI HDL uptake	NOD2 RIPK2 PPI	TLR9-MyD88 conf	BLA nonselective	TLR9 CHO tox
O=C1C2C3CC4C5C3C1C5C1(SCCS1)C42 (stereo unspecified)	.	.	.	.	.	-8.3	.	.	.
CS(=O)(=O)c1ccc(C(=O)OCC(=O)NCc2cccs2)cc1[N+](=O)[O-]	.	21.6*	26.9	.	-26.9	10.2	29.5*	13.6	78.3*
Cc1nc(Nc2ccccc2)sc1C(=O)c1ccc(F)cc1	.	7.9	-14.5	0.1	14.5	-2.1	.	.	.
C=CCOc1cccn2c(N(C=O)Cc3ccccc3)c(CC)nc12	.	.	.	.	.	10.2	.	.	.
O=C1C=CC(=O)N1CCCCCCCCCCN1C(=O)C=CC1=O	.	42.3*	-5.9	.	5.9	5.3	55.9*	33.9	96.0*
O=C(NCC1CCCO1)c1cccc2c1C(=O)c1ccc(N3CCC(Cc4ccccc4)CC3)cc1S2(=O)=O (stereo unspecified)	.	31.5*	-9.8	.	9.8	50.9*	23.4*	25.1	10.1
COc1ccc2c(C#N)c3ccccn3c2c1	24.0	21.2*	-18.2	9.0	18.2	11.3	5.4	8.4	7.2
CCOC(=O)c1c(C)nc2sc(C(=O)Nc3ccccc3)c(N)c2c1-c1ccc(OC)cc1	19.0	30.7*	-69.1	11.4	69.1	13.9	19.0	19.4	14.6*
Cc1ccc(OCCn2cc(/C=C(\C#N)C(=O)NCC3CCCO3)c3ccccc32)cc1 (stereo unspecified)	-5.8	1.5	-53.9	-14.0	53.9	4.9	.	.	.
Cc1cccc(NC(=O)CCN2C(=O)c3ccccc3S2(=O)=O)c1C	.	21.4*	-14.9	-2.4	14.9	-14.9	4.0	1.4	-1.2
COc1ccc2c(c1)C(=O)N1[C@H]3c4cc(Cl)ccc4OC[C@@H]3[C@H](c3ccccc3)[C@]1(C)C(=O)N2	.	3.3	-3.5	.	3.5	-5.2	.	.	.
CCN(CC)S(=O)(=O)c1ccc(C(=O)NCC(=O)NCCCc2ccccc2)cc1	.	-7.0	.	-33.0	.	-2.2	.	.	.
O=C(N/N=C\c1c(O)ccc2ccccc12)c1cncc(Br)c1	.	22.5*	-142.7	-121.0	142.7*	11.2	17.9	15.2	60.0*
N#Cc1nc(COc2ccccc2Cl)oc1N1CCCC1	3.1	-8.8	-18.7	-22.9	18.7	-1.3	.	.	.
COc1ccc(C2C=C(c3ccccc3)Nc3nnnn32)cc1 (stereo unspecified)	1.1	23.8*	1.1	.	-1.1	-2.4	4.5	0.9	-0.7
COc1ccccc1NC(=O)C1CCN(S(=O)(=O)c2ccc3c(c2)NC(=O)C(C)S3)CC1 (stereo unspecified)	.	-3.1	-32.1	-6.1	32.1	1.5	.	.	.
COc1ccc(/C=C/c2ccc3c(Br)ccc(O)c3n2)cc1	.	17.4	-4.9	-5.2	4.9	6.9	.	.	.
COc1cc(CC(=O)C(=O)O)oc(=O)c1	.	2.5	.	.	.	-1.9	.	.	.
Cc1nc2c(C#N)c(-c3ccc(Cl)cc3)ccn2n1	10.2	-3.5	17.3	-7.7	-17.3	-0.6	.	.	.
CC1=C(C(=O)N2CCCCCC2)CC(CC(=O)NC2CCCC2)C(=O)N1Cc1ccc(F)cc1 (stereo unspecified)	.	.	.	.	.	0.0	.	.	.
CCOC(=O)C1=C(c2ccccc2)NC(SCC(N)=O)=C(C#N)C1c1cccnc1 (stereo unspecified)	-12.2	4.0	8.2	2.6	-8.2	-4.6	.	.	.
O=C(C(=O)N1CCC(Cc2ccccc2)CC1)c1ccccc1	.	.	.	.	.	-14.2	.	.	.
N#CC1=C(N)Oc2cc(O)c(Cl)cc2C1c1ccccc1F (stereo unspecified)	.	22.4*	6.3	.	-6.3	1.3	2.0	4.8	-1.9
CCCC(=O)Nc1ccc2c(c1)nc(CCN1CCN(c3ccccn3)CC1)n2C	.	26.8*	0.6	5.2	-0.6	-4.7	2.3	3.3	2.9
CCc1ccc(OCC(=O)N/N=C(\C)c2ccc(OC(F)F)cc2)cc1	7.1	21.2*	-12.8	-0.9	12.8	-7.5	0.9	3.8	3.9
COC(=O)c1ccc(NC(=O)c2nc(S(=O)(=O)Cc3cccc(C)c3)ncc2Cl)cc1	.	42.1*	-10.5	-22.1	10.5	17.9	33.1*	26.6	100.3*
Cc1cccc(N2CCN(S(=O)(=O)c3ccc(Cl)nc3)CC2C)c1 (stereo unspecified)	.	-8.2	3.0	.	-3.0	3.3	.	.	.
N#Cc1sc2nc(-c3ccccc3)cc(C(F)(F)F)c2c1N	-2.0	-0.5	-20.7	-14.0	20.7	-1.3	.	.	.
O=C1N/C(=N\S(=O)(=O)c2ccccc2)S/C1=C\c1cc([N+](=O)[O-])ccc1O	.	25.4*	-12.9	9.0	12.9	10.6	8.6	12.9	-0.4
